Assay [1] addresses Bacterial leucyl aminopeptidase (Vibrio proteolyticus, UniProt Q01693). The assay is described as follows: Inhibition of Aeromonas proteolytica aminopeptidase using L-leucine-p-nitroanilide as substrate after 30 mins by Dixon plot analysis. The method, boiled down:
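Commercial Aeromonas proteolytica aminopeptidase, 2 mUnits per assay in 0.05 M Tris-HCl pH 7.5, 30 °C, started by adding enzyme. L-leucine-p-nitroanilide was set at its Km (0.02 mM). Release of p-nitroanilide was read continuously at 405 nm over 30 min for initial velocities. Ki was taken from Dixon plots, with racemic compounds tested up to their solubility limit.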

In a further assay the target is T1, Cytosol aminopeptidase (Bos taurus, UniProt P00727).
T1 sequence (P00727 whole entry): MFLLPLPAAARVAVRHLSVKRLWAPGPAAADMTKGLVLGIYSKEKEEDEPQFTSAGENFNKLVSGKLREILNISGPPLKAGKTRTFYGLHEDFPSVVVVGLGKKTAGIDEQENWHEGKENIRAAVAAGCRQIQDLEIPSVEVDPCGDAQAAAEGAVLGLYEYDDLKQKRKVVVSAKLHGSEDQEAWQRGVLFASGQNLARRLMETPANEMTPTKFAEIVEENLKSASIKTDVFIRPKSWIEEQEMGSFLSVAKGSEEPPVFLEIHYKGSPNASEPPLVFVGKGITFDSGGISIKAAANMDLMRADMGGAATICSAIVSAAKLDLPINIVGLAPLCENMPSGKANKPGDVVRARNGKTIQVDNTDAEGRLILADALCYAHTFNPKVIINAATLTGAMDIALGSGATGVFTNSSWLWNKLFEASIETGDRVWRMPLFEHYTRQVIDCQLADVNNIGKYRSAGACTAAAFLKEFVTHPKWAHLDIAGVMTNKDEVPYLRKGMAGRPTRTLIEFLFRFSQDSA
Briefly: Inhibition of bovine kidney cytosolic leucine aminopeptidase using L-leucine-p-nitroanilide as substrate after 30 mins by Dixon plot analysis. The method in brief:
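Cytosolic leucine aminopeptidase, purified by a published procedure, 20 Units per assay in 0.1 M Tris-HCl, 0.1 mM ZnCl2, 5 mM MnCl2, 1 M KCl, pH 8.0, at 30 °C. […] Ki came from Dixon plots of racemates.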

The target of a further assay is T2, Aminopeptidase N (Sus scrofa, UniProt P15145).
T2 sequence (P15145 whole entry): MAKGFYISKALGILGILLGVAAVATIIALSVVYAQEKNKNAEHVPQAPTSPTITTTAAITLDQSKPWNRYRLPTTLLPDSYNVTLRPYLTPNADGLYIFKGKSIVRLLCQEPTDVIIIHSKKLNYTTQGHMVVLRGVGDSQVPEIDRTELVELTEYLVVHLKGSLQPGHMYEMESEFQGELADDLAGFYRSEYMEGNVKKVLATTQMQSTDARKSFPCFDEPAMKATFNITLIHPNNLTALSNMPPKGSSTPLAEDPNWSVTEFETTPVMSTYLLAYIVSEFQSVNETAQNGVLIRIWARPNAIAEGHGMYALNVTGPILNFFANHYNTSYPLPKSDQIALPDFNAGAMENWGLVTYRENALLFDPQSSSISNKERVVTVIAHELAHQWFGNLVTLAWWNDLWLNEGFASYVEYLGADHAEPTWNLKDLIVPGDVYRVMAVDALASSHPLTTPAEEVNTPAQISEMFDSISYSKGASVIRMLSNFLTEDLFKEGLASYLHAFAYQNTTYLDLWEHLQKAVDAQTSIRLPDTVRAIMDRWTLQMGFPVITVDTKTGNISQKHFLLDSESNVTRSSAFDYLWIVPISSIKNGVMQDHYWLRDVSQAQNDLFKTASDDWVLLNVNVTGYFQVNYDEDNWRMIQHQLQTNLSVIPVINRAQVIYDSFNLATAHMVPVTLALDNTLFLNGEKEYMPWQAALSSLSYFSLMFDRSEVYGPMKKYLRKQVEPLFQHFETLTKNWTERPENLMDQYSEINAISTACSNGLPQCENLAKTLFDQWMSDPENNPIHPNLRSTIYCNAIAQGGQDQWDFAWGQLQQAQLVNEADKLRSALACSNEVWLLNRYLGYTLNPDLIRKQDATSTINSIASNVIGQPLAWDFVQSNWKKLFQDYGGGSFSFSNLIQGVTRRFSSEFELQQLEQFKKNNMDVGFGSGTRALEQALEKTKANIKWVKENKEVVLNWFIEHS
The assay is described as follows: Inhibition of porcine kidney APN using L-leucine-p-nitroanilide as substrate after 30 mins by Dixon plot analysis.

Each structure is given as a SMILES string.

Broadly, the Ki is the dissociation constant of the complex between target and ligand, obtained from inhibition or displacement. Low readings indicate higher affinity, high ones lower affinity.

Bacterial leucyl aminopeptidase, sequence (Q01693 whole entry): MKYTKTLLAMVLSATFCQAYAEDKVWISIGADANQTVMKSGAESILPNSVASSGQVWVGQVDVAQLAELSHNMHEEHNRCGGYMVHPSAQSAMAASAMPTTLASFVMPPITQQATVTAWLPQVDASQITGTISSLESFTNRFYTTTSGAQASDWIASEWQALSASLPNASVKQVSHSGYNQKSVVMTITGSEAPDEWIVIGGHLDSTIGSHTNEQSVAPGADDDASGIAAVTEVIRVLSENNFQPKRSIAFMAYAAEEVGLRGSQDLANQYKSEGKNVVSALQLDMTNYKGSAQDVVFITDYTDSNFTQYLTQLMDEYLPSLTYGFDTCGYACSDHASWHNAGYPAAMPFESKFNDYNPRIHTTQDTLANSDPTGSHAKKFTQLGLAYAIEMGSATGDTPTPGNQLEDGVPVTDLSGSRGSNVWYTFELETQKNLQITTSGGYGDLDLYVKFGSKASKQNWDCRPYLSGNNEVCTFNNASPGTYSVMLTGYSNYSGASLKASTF

In the case of `NC1CCc2ccccc2CC1=O` (racemic), the Ki is 900 µM in assay [1] and over 100 µM on Cytosol aminopeptidase.

`NC1CCc2c(Cl)cccc2CC1=O` (racemic): the Ki (in assay [1]; at Cytosol aminopeptidase) was over 100 µM throughout.

`NC1CCc2c(Br)cccc2CC1=O` (racemic): the Ki (in assay [1]; on Cytosol aminopeptidase) was over 100 µM each time.

On to `NC1CCc2c(cccc2-c2ccccc2)CC1=O` (racemic), for which the inhibition constant Ki (in assay [1]; at Cytosol aminopeptidase) was over 100 µM in each case.

`NC1CCc2cccc(Br)c2CC1=O` (racemic): the Ki in assay [1] was 213 µM; on Cytosol aminopeptidase, over 100 µM.

Regarding `NC1CCc2cccc(-c3ccccc3)c2CC1=O` (racemic), the values for the Ki (in assay [1]; on Cytosol aminopeptidase) were 28 µM and over 100 µM, respectively.

With `NC1CCc2c(-c3ccccc3)ccc(Br)c2CC1=O` (racemic), the Ki in assay [1] is over 100 µM; at Cytosol aminopeptidase it was over 100 µM; on Aminopeptidase N, 0.07 µM.

Take `NC1CCc2c(Br)ccc(-c3ccccc3)c2CC1=O` (racemic): the Ki in assay [1] came out at 39 µM; at Cytosol aminopeptidase it was 70 µM.

For the compound `NC1CCc2c(Br)ccc(Br)c2CC1=O` (racemic), the Ki at Cytosol aminopeptidase was over 100 µM; on Aminopeptidase N, 0.006 µM.

Regarding `NC1CCc2c(-c3ccccc3)ccc(-c3ccccc3)c2CC1=O` (racemic), the Ki in assay [1] is over 100 µM; at Cytosol aminopeptidase, 50 µM; on Aminopeptidase N, 0.04 µM.

Regarding `NC1CCc2ccc3ccccc3c2CC1=O` (racemic), the Ki in assay [1] is over 100 µM; at Cytosol aminopeptidase, over 100 µM; at Aminopeptidase N, 0.1 µM.

With `NC1CCc2c(ccc3ccccc23)CC1=O` (racemic), the Ki in assay [1] was over 100 µM; at Cytosol aminopeptidase, over 100 µM; at Aminopeptidase N, 0.04 µM.

(Values after ChEMBL document CHEMBL1821575, “A novel amino-benzosuberone derivative is a picomolar inhibitor of mammalian aminopeptidase N/CD13” (Bioorg Med Chem, 2011).)
